Assays:
SARS-CoV-2 = test: Antiviral activity against SARS-CoV-2 Wuhan-HU-1 infected in HEK293T cells assessed as inhibition of viral replication incubated for 30 hrs by luciferase reporter gene assay; type: functional, organism-based; settings: Severe acute respiratory syndrome coronavirus 2, Wuhan-HU-1, HEK-293T
Summary of the method: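 This is a non-infectious Wuhan-Hu-1 replicon system, not infectious virus. Replicon RNA was electroporated into 293T cells, which were then incubated for 30 h with compound at 2, 0.5, 0.1 and 0.02 µM or with 0.1% DMSO. Read-out was luciferase activity. Values are mean ± SD.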

[1] = Inhibition of MERS-CoV 3CLpro using FAM-SAVLQ as substrate preincubated with enzyme for 1 hr followed by susbtrate addition and measured after 1 hr by FRET assay; parameters: species or system Middle East respiratory syndrome-related coronavirus
[2] = Cytotoxicity against human HEK293T cells assessed as reduction in cell viability incubated for 72 hrs by CytoTox 96 nonradioactive assay; type: toxicity, cell-based, HEK-293T
[3] = target: Replicase polyprotein 1ab (Severe acute respiratory syndrome coronavirus 2, UniProt P0DTD1); test: Inhibition of N-terminal His6-tagged full length SARS-CoV-2 3CLpro using FAM-SAVLQ as substrate preincubated with enzyme for 1 hr followed by susbtrate addition and measured after 1 hr by FRET assay
[4] = Safety index, ratio of CC50 for cytotoxicity against human HEK293T cells to EC50 for antiviral activity against SARS-CoV-2 Wuhan-HU-1 infected in HEK293T cells; type: toxicity, cell-based; settings: read-out: Ratio CC50/EC50
Summary of the method: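 In vitro safety index was calculated as the 293T CC50 divided by the SARS-CoV-2 replicon EC50.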

SMILES | EC50 (SARS-CoV-2) [nM] | IC50 [1] [nM] | CC50 at 72 h [2] [nM] | IC50 [3] [nM] | selectivity ratio [4]
CC(C)C[C@H](NC(=O)OCc1ccccc1)C(=O)N[C@@H](C[C@@H]1CCNC1=O)C(O)S(=O)(=O)O (stereo not given in full) | 27 |  |  |  | 
CC(C)C[C@H](NC(=O)OCc1ccccc1)C(=O)N[C@H](C=O)C[C@@H]1CCNC1=O | 31 | 280 | […] |  | 
CC(C)C[C@H](NC(=O)OCC(C)(C)Sc1ccc(F)cc1)C(=O)N[C@H](C=O)C[C@@H]1CCNC1=O |  | 190 | > 50000 | 170 | 
CC(C)C[C@H](NC(=O)OCC(C)(C)Oc1ccc(F)cc1)C(=O)N[C@@H](C[C@@H]1CCNC1=O)C(O)S(=O)(=O)O (stereo not given in full) |  | 40 | > 50000 | 230 | 
CC(C)C[C@H](NC(=O)OCC(C)(C)Sc1nc2ccccc2[nH]1)C(=O)N[C@H](C=O)C[C@@H]1CCNC1=O |  | 120 | > 50000 | 300 | 
[2H]C([2H])(OC(=O)N[C@@H](CC(C)C)C(=O)N[C@@H](C[C@@H]1CCNC1=O)C(O)S(=O)(=O)[O-])C(C)(C)Oc1ccc(Cl)cc1.[Na+] (stereo not given in full) | 12 | 20 | > 50000 | 170 | 3330
CC(C)C[C@H](NC(=O)OCC(C)(C)Sc1cccc(Cl)c1)C(=O)N[C@@H](C[C@@H]1CCNC1=O)C(O)S(=O)(=O)O (stereo not given in full) | 11 | 100 | > 50000 | 170 | 3330
CC(C)C[C@H](NC(=O)OCC(C)(C)Sc1ccccc1)C(=O)N[C@@H](C[C@@H]1CCNC1=O)C(O)(C(=O)NC1CC1)S(=O)(=O)O (stereo not given in full) | 70 | 180 | > 50000 | 450 | 
CC(C)C[C@H](NC(=O)OCC(C)(C)Sc1cccc(F)c1)C(=O)N[C@H](C=O)C[C@@H]1CCNC1=O | 9 | 100 | > 50000 | 140 | 3330
CC(C)C[C@H](NC(=O)OCC(C)(C)Oc1ccc(Cl)cc1)C(=O)N[C@H](C=O)C[C@@H]1CCNC1=O |  | 20 | > 50000 | 460 | 
CC(C)C[C@H](NC(=O)OCC(C)(C)Oc1ccccc1)C(=O)N[C@@H](C[C@@H]1CCNC1=O)C(O)S(=O)(=O)O (stereo not given in full) |  | 20 | > 50000 | 240 | 
CC(C)C[C@H](NC(=O)OCC(C)(C)Sc1ccccc1)C(=O)N[C@@H](C[C@@H]1CCNC1=O)C(O)S(=O)(=O)O (stereo not given in full) | 10 |  | > 50000 | 90 | 3330
CC(C)C[C@H](NC(=O)OCC(C)(C)Oc1cccc(F)c1)C(=O)N[C@H](C=O)C[C@@H]1CCNC1=O |  | 50 | > 50000 | 200 | 
CC(C)C[C@H](NC(=O)OCC(C)(C)Oc1cccc(F)c1)C(=O)N[C@@H](C[C@@H]1CCNC1=O)C(O)S(=O)(=O)O (stereo not given in full) |  | 40 | > 50000 | 120 | 
[2H]C([2H])(OC(=O)N[C@@H](CC(C)C)C(=O)N[C@@H](C[C@@H]1CCNC1=O)C(O)S(=O)(=O)[O-])C(C)(C)Oc1cccc(Cl)c1.[Na+] (stereo not given in full) |  | 70 | > 50000 | 280 | 
CC(C)C[C@H](NC(=O)OCC(C)(C)Oc1cccc(Cl)c1)C(=O)N[C@@H](C[C@@H]1CCNC1=O)C(O)S(=O)(=O)O (stereo not given in full) | 14 | 20 | > 50000 | 210 | 3330

SMILES | EC50 (SARS-CoV-2) [nM] | IC50 [1] [nM] | CC50 at 72 h [2] [nM] | IC50 [3] [nM] | selectivity ratio [4]
CC(C)C[C@H](NC(=O)OCCSc1ccccc1)C(=O)N[C@H](C=O)C[C@@H]1CCNC1=O |  | 140 | > 50000 | 320 | 
CC(C)C[C@H](NC(=O)OCC(C)(C)Sc1nc2ccccc2[nH]1)C(=O)N[C@@H](C[C@@H]1CCNC1=O)C(O)S(=O)(=O)O (stereo not given in full) |  | 210 | > 50000 |  | 
CC(C)C[C@H](NC(=O)OCC(C)(C)Sc1cccc(F)c1)C(=O)N[C@@H](C[C@@H]1CCNC1=O)C(O)S(=O)(=O)O (stereo not given in full) | 10 |  | > 50000 | 130 | 3330
CC(C)C[C@H](NC(=O)OCC(C)(C)S(=O)(=O)c1ccccc1)C(=O)N[C@H](C=O)C[C@@H]1CCNC1=O |  | 260 | > 50000 | 190 | 
CC(C)C[C@H](NC(=O)OCC(C)(C)Oc1ccccc1)C(=O)N[C@H](C=O)C[C@@H]1CCNC1=O |  | 40 | > 50000 | 310 | 
CC(C)C[C@H](NC(=O)OCC(C)(C)Oc1ccc(Cl)cc1)C(=O)N[C@@H](C[C@@H]1CCNC1=O)C(O)S(=O)(=O)O (stereo not given in full) |  | 110 | > 50000 | 340 | 
CC(C)C[C@H](NC(=O)OCCSc1ccccc1)C(=O)N[C@@H](C[C@@H]1CCNC1=O)C(O)S(=O)(=O)O (stereo not given in full) |  | 140 | > 50000 | 310 | 
CC(C)C[C@H](NC(=O)OCC(C)(C)Sc1ccc(F)cc1)C(=O)N[C@@H](C[C@@H]1CCNC1=O)C(O)S(=O)(=O)O (stereo not given in full) |  | 150 | > 50000 | 270 | 
[2H]C([2H])(OC(=O)N[C@@H](CC(C)C)C(=O)N[C@H](C=O)C[C@@H]1CCNC1=O)C(C)(C)Oc1cccc(Cl)c1 |  | 40 | > 50000 | 300 | 
CC(C)C[C@H](NC(=O)OCC(C)(C)S(=O)(=O)c1ccccc1)C(=O)N[C@@H](C[C@@H]1CCNC1=O)C(O)S(=O)(=O)O (stereo not given in full) |  | 280 | > 50000 | 200 | 
[2H]C([2H])(OC(=O)N[C@@H](CC(C)C)C(=O)N[C@@H](C[C@@H]1CCNC1=O)C(O)S(=O)(=O)[O-])C(C)(C)Sc1ccccc1.[Na+] (stereo not given in full) | 12 | 40 | > 50000 | 310 | 3330
CC(C)C[C@H](NC(=O)OCC(C)(C)[S+]([O-])c1ccccc1)C(=O)N[C@H](C=O)C[C@@H]1CCNC1=O (mixture of isomers) |  | 190 | > 50000 | 330 | 
CC(C)C[C@H](NC(=O)OCC(C)(O)c1cccc(Cl)c1)C(=O)N[C@@H](C[C@@H]1CCNC1=O)C(O)S(=O)(=O)O (mixture of isomers) | 25 | 100 | > 50000 | 320 | 
CC(C)C[C@H](NC(=O)OCC(C)(C)[S+]([O-])c1ccccc1)C(=O)N[C@@H](C[C@@H]1CCNC1=O)C(O)S(=O)(=O)O (mixture of isomers) |  | 250 | > 50000 | 350 | 
CC(C)C[C@H](NC(=O)OCC(C)(O)c1cccc(Cl)c1)C(=O)N[C@H](C=O)C[C@@H]1CCNC1=O (mixture of isomers) | 25 | 120 | > 50000 | 290 | 

— ChEMBL document CHEMBL5325428 (Eur J Med Chem, 2023)
